Reference: ChEMBL document CHEMBL1139179, “5-Alkynyl-2'-deoxyuridines: chromatography-free synthesis and cytotoxicity evaluation against human breast cancer cells” (Bioorg Med Chem, 2007)

Key:
MDA-MB-231 = assay: Cytotoxicity against human MDA-MB-231 cells after 72 hrs; type: functional, cell-based; details: MDA-MB-231, 72 h
Procedure, shortened: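 MDA-MB-231 cells (100 μL at 5000 cells/mL) grown 72 h at 37 °C, 5% CO2, then given graded concentrations (six replicates) for a further 72 h. Glutardialdehyde fixation, 0.02 M crystal violet staining, 70% ethanol elution, absorbance at 590 nm. A day-0 biomass plate was subtracted and the control taken as 100%. IC50 is 50% proliferation inhibition, mean of at least two independent runs.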

MCF7 [1] = assay: Cytotoxicity against human MCF7 cells after 96 hrs; details: MCF7, 96 h
MCF7 [2] = assay: Cytotoxicity against human MCF7 cells after 72 hrs; type: functional, cell-based; details: MCF7, 72 h

| Compound | IC50 (MDA-MB-231) [µM] | IC50 (MCF7 [1]) [µM] | IC50 (MCF7 [2]) [µM] |
| --- | --- | --- | --- |
| C#Cc1cn([C@H]2C[C@H](O)[C@@H](CO)O2)c(=O)[nH]c1=O | 4.4 | 0.4 | – |
| C[Si](C)(C)C#Cc1cn([C@H]2C[C@H](O)[C@@H](CO)O2)c(=O)[nH]c1=O | 4.2 | 1.6 | – |
| O=c1[nH]c(=O)n([C@H]2C[C@H](O)[C@@H](CO)O2)cc1C#CC1CC1 | > 50 | > 50 | – |
| Cc1ccc(C#Cc2cn([C@H]3C[C@H](O)[C@@H](CO)O3)c(=O)[nH]c2=O)cc1 | > 50 | – | 0.9 |
| CCCCCc1ccc(C#Cc2cn([C@H]3C[C@H](O)[C@@H](CO)O3)c(=O)[nH]c2=O)cc1 | 29.2 | 37 | – |
| CCCC#Cc1cn([C@H]2C[C@H](O)[C@@H](CO)O2)c(=O)[nH]c1=O | > 50 | > 50 | – |
| O=c1[nH]c(=O)n([C@H]2C[C@H](O)[C@@H](CO)O2)cc1C#CC1(O)CCCCC1 | > 50 | > 50 | – |
| CC(C)(C)c1ccc(C#Cc2cn([C@H]3C[C@H](O)[C@@H](CO)O3)c(=O)[nH]c2=O)cc1 | > 50 | 9.5 | – |
| O=c1[nH]cc(F)c(=O)[nH]1 [FLUOROURACIL] | 9.6 | – | 4.8 |
